AF4-AF9 inh – MLL-AF4/AF9 protein interaction inhibition. P42568. AlphaScreen, biotin-AF4 peptide binding to FLAG-AF9. inhibition, % at 10 µM. 0.47% of 350,000 active;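 active means every replicate reaching a set inhibition limit, whatever the replicate mean, cut at about 25% in these data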;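 further: 0% = plate neutral control median and 100% = total signal loss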
Target sequence (P42568 whole entry, looked up): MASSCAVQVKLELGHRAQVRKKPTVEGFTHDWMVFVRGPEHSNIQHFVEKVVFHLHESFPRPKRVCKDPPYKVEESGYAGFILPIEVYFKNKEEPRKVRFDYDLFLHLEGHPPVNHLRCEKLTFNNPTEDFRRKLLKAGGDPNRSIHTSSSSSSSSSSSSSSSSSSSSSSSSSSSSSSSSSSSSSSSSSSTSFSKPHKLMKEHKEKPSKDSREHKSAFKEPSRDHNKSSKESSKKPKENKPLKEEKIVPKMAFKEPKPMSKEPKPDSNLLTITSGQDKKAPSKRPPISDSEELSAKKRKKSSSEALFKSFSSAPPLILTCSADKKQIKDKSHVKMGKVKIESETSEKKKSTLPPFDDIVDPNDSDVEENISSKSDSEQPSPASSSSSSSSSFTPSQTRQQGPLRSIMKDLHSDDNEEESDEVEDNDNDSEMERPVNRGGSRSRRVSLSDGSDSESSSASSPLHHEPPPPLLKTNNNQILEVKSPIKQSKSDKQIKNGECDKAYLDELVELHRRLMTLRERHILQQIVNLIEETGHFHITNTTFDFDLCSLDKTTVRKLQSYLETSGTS
SIRT5 block – blocks human SIRT5 desuccinylation of peptide | Q9NXA8 | Purified SirT5, succinyl-peptide AMC, trypsin-coupled fluorescence | inhibition, % at 15 µM | 1.1% of 330,000 active | AID 652115; in the data active means inhibition above about 15%
PDI inh – blocks human protein disulfide isomerase activity; P07237; PDI insulin aggregation turbidity, A650, 90 min; inhibition, % at 10 µM; 0.052% of 350,000 active; AID 588391;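 active means mean inhibition across replicates of 30% or more, whatever share of single replicates reach that level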
ERp5 block – ERp5 (human) disulfide isomerase inhibition; Q15084; ERp5 insulin aggregation, absorbance 650 nm, 90 min; inhibition, % at 9.99 µM; 0.05% of 350,000 active;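 active means mean replicate inhibition above about 25%, with every replicate also reaching it, limit read from the data, passing the limit was not always enough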
FN deposit inh – fibronectin deposition inhibition; AH1F fibroblasts, Alexa488-fibronectin deposition fluorescence, overnight; inhibition, % at 12.6 µM; 0.086% of 350,000 active; AID 743247;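 active means mean inhibition across replicates of 30% or more, regardless of how many single replicates reach that level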;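 further: positive control wells lacked labelled fibronectin entirely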
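material = AH1F fibroblast monolayer depositing Alexa488-labelled fibronectin into matrix | amount = 10000 AH1F cells/well | buffer or medium = DMEM plus 2% serum, read in PBS | incubation = 1 h cell adhesion before compound, then overnight fibronectin incubation | detection = fluorescence at 485 nm excitation, 525 nm emission | evaluation = percent inhibition as loss of matrix-bound fibronectin fluorescence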
Starred values were filed as active, the others as inactive; ? = inconclusive; nt = not tested or not shown. This is a sample that favours compounds with a hit; in the whole collection about 1.3% have one here.

SMILES	AF4-AF9 inh	SIRT5 block	PDI inh	ERp5 block	FN deposit inh
COc1ccc(-c2ccc3c(c2)[C@@H]2[C@@H](CCN2C(=O)C2CCCC2)[C@H](CO)N3C)cc1	35.1*	9.5	nt	0.2	-12.7
CO[C@@H]1CN(C)C(=O)c2cc(NC(=O)Nc3c(C)noc3C)ccc2OC[C@@H](C)N(C)C[C@@H]1C	?	0.1	nt	-4.6	-8.0
Oc1ccc(CN2CCC(Cc3ccccc3)CC2)c2cccnc12	76.1*	0.7	nt	-5.8	nt
NS(=O)(=O)c1ccc(F)c(C(=O)O)c1	-9.6	18.7*	4.0	7.8	1.2
C[C@H]1CN([C@@H](C)CO)C(=O)c2cccc(NC(=O)NC3CCCCC3)c2O[C@H]1CN(C)Cc1ccc(C(=O)O)cc1	-4.0	2.7	nt	-5.3	nt
NC(CCc1ccccc1)c1csc(Nc2ccc(C(F)(F)F)cn2)n1 (stereo unspecified)	9.5	-2.1	-1.6	2.2	27.4
O=C(C[C@H]1CC[C@@H](NC(=O)C2CCC2)[C@H](CO)O1)NCC1CC1	-1.5	-3.8	nt	3.2	-0.3
COc1ccccc1N1CCN(/N=C/C=C/c2ccccc2[N+](=O)[O-])CC1	48.3*	0.8	6.7	-3.4	-1.3
Cc1cc(C)cc(NC(=O)CN2C(=O)NC(Cc3c[nH]c4ccccc34)C2=O)c1 (stereo unspecified)	-0.7	-0.3	-8.1	-8.9	4.9
O=C(CNC(=O)c1ccc(Br)cc1)OCc1cc([N+](=O)[O-])cc2c1OCOC2	4.1	1.5	6.1	3.7	nt
O=C(C[C@H]1C[C@H](C(=O)N2CCCCC2)[C@@]2(CCc3ccccc3)c3[nH]c4cc(-c5ccco5)ccc4c3CCN2C1=O)NCCN1CCOCC1	26.0*	-4.6	-5.4	0.4	9.6
Nc1ccc(-c2nc3ccc(N)cc3[nH]2)cc1	11.1	-14.8	-10.3	0.0	-11.1
O=C(C[C@H]1C[C@H]2c3cc(NC(=O)Nc4ccccc4)ccc3O[C@H]2[C@H](CO)O1)NCc1ccncc1	0.3	1.1	nt	-8.1	-9.1
C[C@H]1CN([C@@H](C)CO)C(=O)c2cc(NC(=O)Nc3ccc(C(F)(F)F)cc3)ccc2O[C@@H]1CN(C)S(=O)(=O)c1ccccc1	-2.9	-3.2	nt	-6.5	nt
O=C(Nc1ccc2c(c1)OCCO2)C(c1ccnc2ccccc12)N1CCN(c2ccc(F)cc2)CC1 (stereo unspecified)	1.7	28.9*	nt	2.6	4.0
COc1ccccc1/C=N/Nc1cc(N(C)C)nc(N(C)C)n1	29.0*	1.3	-15.3	4.7	-0.7
C[C@@H]1CN([C@H](C)CO)S(=O)(=O)c2ccc(-c3cccc(F)c3)cc2O[C@H]1CN(C)C(=O)Nc1cc(F)ccc1F	2.0	15.8*	nt	1.9	nt
CCS(=O)(=O)c1ncc(Cl)c(C(=O)Nc2ccc(S(=O)(=O)N(C)c3ccccc3)cc2)n1	1.0	-2.1	-2.4	nt	67.3*
CC1(C)CC(=O)c2c(O)cc(OCc3ccc(Br)cc3)cc2O1	2.5	-0.4	-2.4	2.0	nt
C[C@H](NC(=O)C[C@@H]1CC[C@H]2[C@@H](COC[C@@H](O)CN2C(=O)Nc2cccc(F)c2)O1)c1ccccc1	-1.8	18.9*	nt	1.3	-5.7
CC(C)NC(=O)Nc1ccc2c(c1)CC(=O)N([C@H](C)CO)C[C@H](C)[C@H](CN(C)CC1CC1)O2	-2.5	0.6	nt	13.0	-4.1
O=C1c2ccccc2C(=O)c2c(NCCCN(CCO)CCO)cccc21	?	-0.9	-6.6	0.7	nt
CCOC(=O)N1CCC(N2Cc3cccc(C(=O)Nc4ccc(N(CC)CC)cc4C)c3C2=O)CC1	42.7*	2.1	-5.0	0.4	-13.1
Cc1ccccc1CS(=O)(=O)c1ncc(Cl)c(C(=O)Nc2ccc(F)cc2)n1	1.5	-0.9	-7.3	5.5	39.5*
C=C(C)C(=O)NC1=NN(c2ccccc2)C(=O)C1	nt	nt	-5.2	nt	-7.0
SMILES	AF4-AF9 inh	SIRT5 block	PDI inh	ERp5 block	FN deposit inh
CC(C)(C)CC(C)(C)N=C1Nc2cc(Cl)c(Cl)cc2NC12C[C@H]1CCC(=O)N3CC[C@@H](C2)[C@@H]13 (stereo partly specified)	7.9	0.9	5.2	1.5	-3.3
CCOC(=O)C1(CCOc2ccccc2)CCN(Cc2cccc3nonc23)CC1	25.8*	-3.7	-10.2	-3.2	10.5
COc1ccc(Cl)cc1NC(=O)c1ocnc1C	4.8	-1.1	-1.4	-3.6	nt
CCCNC(=O)N1CC2(CN(Cc3ccc(OC)cc3)C2)c2c(n(C)c3cc(OC)ccc23)[C@H]1CO	35.7*	nt	nt	nt	nt
Cc1cnc(C(=O)OCC(=O)C23CC4CC(CC(C4)C2)C3)cn1	0.3	17.1*	-0.5	-1.2	5.1
O=C(c1cccnc1)N1CC(=O)N2[C@H](C1)[C@H](c1ccc(-c3cccnc3)cc1)[C@@H]2CO	31.7*	-2.8	nt	-5.3	nt
Nc1ccc2nc(-c3cccc(-c4nc5ccc(N)cc5[nH]4)c3)[nH]c2c1	4.6	17.2*	-4.9	-1.4	-23.6
COc1ccc(C(=O)NC(=S)N2CCCc3ccccc32)cc1OC	1.0	112.3*	2.5	-0.5	nt
CC[n+]1c(/C=C2/C=C(C)CC(C)C2)sc2ccccc21 (stereo unspecified)	2.3	-3.4	-1.9	-0.6	-7.6
COc1ccc(S(=O)(=O)N(C)C[C@@H]2OCCCC[C@@H](C)Oc3ccc(NC(=O)Nc4ccc(C(F)(F)F)cc4)cc3C(=O)N([C@@H](C)CO)C[C@@H]2C)cc1	-15.9	27.5*	nt	20.7	-11.7
Cc1ccc(OCC(=O)Nc2ccc(C)c(S(=O)(=O)N3CCCCCC3)c2)c([N+](=O)[O-])n1	3.4	3.0	-7.9	1.1	-11.6
COc1ccc(C)c2sc(N(CCN(C)C)C(=O)c3ccc4ccccc4c3)nc12	29.0*	-5.0	0.8	15.7	4.6
Cc1onc(-c2ccccc2)c1C(=O)c1c[nH]c(C(=O)NCc2ccccn2)c1	-0.9	19.1*	2.8	1.4	-8.4
Cc1cc(C(=O)OCC(=O)Nc2ccccc2C)c(C)o1	0.1	-2.9	7.4	2.1	-20.1
CCOC(=O)N1CCN(C(=O)c2cc(COc3ccc4ncccc4c3)on2)CC1	-2.8	20.2*	-3.0	0.5	2.3

Screens (PubChem BioAssay)
